Data set [1] is described as follows: folding enthalpy; higher = less favourable; fluorescence melt of hairpins on a sequencing array, two-state fit. The following applies: sodium 0.088 M. Summed up:
(§1)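 Library hairpins on a sequenced MiSeq flow cell carried annealed Cy3 and quencher oligos, and their Cy3 fluorescence was imaged in 50 mM Na-HEPES pH 8.0 with 25 mM NaCl, in 2.5 °C steps up to 60 °C. Signals were normalised to Cy3 before quenching and to control constructs. Melting temperature and folding enthalpy were obtained from bootstrapped two-state fits, combined by inverse-variance weighting across four replicates, and the fitted temperatures were then raised by 9.35 °C to match UV melts.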

Data set [2] in a line: melting temperature; fluorescence melt of hairpins on a sequencing array, two-state fit, raised by 9.35 °C to match UV melts. The following applies: sodium 0.088 M. Summed up:
as §1

With GATCAAACTATTGATC ((((((....)))))), in data set [1], the folding enthalpy is -30.1 kcal/mol. In addition, the Tm in data set [2] amounted to 40.3 °C.
On the same counts, the results for GATCAAACTGTTGATC ((((((....)))))) are -25.7 kcal/mol and 41 °C.
On the same counts, the results for GATCAAAGACTTGATC ((((((....)))))) are -25.1 kcal/mol and 39.2 °C.
On the same counts, the results for GATCAAAGCATTGATC ((((((....)))))) are -36.8 kcal/mol and 43.7 °C.
Turning to GATCAAAGGATTGATC ((((((....)))))), the folding enthalpy in data set [1] is -19.1 kcal/mol. The Tm in data set [2] was 40.9 °C.
Taken in the same sequence, the figures for GATCAAAGGCTTGATC ((((((....)))))) were -31.5 kcal/mol and 41 °C.
On the same counts, the results for GATCAAAGGGTTGATC ((((((....)))))) are -28.3 kcal/mol and 39.1 °C.
As to GATCAAATACTTGATC ((((((....)))))), the folding enthalpy in data set [1] is -33.2 kcal/mol. In addition, in data set [2], the Tm amounted to 39.9 °C.
Taken in the same sequence, the figures for GATCAAATTGTTGATC ((((((....)))))) were -28.3 kcal/mol and 41.8 °C.
Regarding GATCAACAAATTGATC ((((((....)))))), the folding enthalpy in data set [1] is -31.3 kcal/mol. Besides, the Tm in data set [2] worked out at 36.4 °C.
Taken in the same sequence, the figures for GATCAACAAGTTGATC ((((((....)))))) were -34.2 kcal/mol and 51.8 °C.
Taken in the same sequence, the figures for GATCAACAATTGATC ((((((...)))))) were -21.6 kcal/mol and 33.4 °C.
Taken in the same sequence, the figures for GATCAACACCTTGATC ((((((....)))))) were -32.7 kcal/mol and 46.7 °C.
Consider GATCAACAGGTTGATC ((((((....)))))), for which the folding enthalpy in data set [1] is -36.2 kcal/mol. Besides, the Tm in data set [2] was 51.4 °C.
On the same counts, the results for GATCAACATATTGATC ((((((....)))))) are -30.2 kcal/mol and 42.6 °C.
For the sequence GATCAACCCGTTGATC ((((((....)))))), the folding enthalpy in data set [1] is -42 kcal/mol. For the same sequence, the Tm in data set [2] came to 53 °C.
Taken in the same sequence, the figures for GATCAACCGAAAGGTATC (((..(((....)))))) were -12.1 kcal/mol and 25.6 °C.
Taken in the same sequence, the figures for GATCAACCGATTGATC ((((((....)))))) were -32.6 kcal/mol and 41.5 °C.
On the same counts, the results for GATCAACCGTTGATC ((((((...)))))) are -38.1 kcal/mol and 41.1 °C.
For the sequence GATCAACGAGTTGATC ((((((....)))))), the folding enthalpy in data set [1] was -51 kcal/mol. The Tm in data set [2] was found to be 55.6 °C.
On the same counts, the results for GATCAACGCCTTGATC ((((((....)))))) are -26 kcal/mol and 46.1 °C.
Taken in the same sequence, the figures for GATCAACGCTTTGATC ((((((....)))))) were -44.1 kcal/mol and 46.4 °C.
Take GATCAACGTTTTGATC ((((((....)))))): in data set [1], the folding enthalpy was -30.4 kcal/mol. For the same sequence, the Tm in data set [2] stood at 42.8 °C.
For GATCAACTAGTTGATC ((((((....)))))), the folding enthalpy in data set [1] was -38.6 kcal/mol. Moreover, the Tm in data set [2] amounted to 56.3 °C.
As for GATCAACTCTTGATC ((((((...)))))), the folding enthalpy in data set [1] was -35.7 kcal/mol. In addition, the Tm in data set [2] amounted to 42.3 °C.
As to GATCAACTCTTTGATC ((((((....)))))), the folding enthalpy in data set [1] was -37.5 kcal/mol. Besides, the Tm in data set [2] came to 45.1 °C.
As to GATCAACTTTTGATC ((((((...)))))), the folding enthalpy in data set [1] is -30.7 kcal/mol. Moreover, the Tm in data set [2] worked out at 43.2 °C.
On the same counts, the results for GATCAAGAATTTGATC ((((((....)))))) are -30.8 kcal/mol and 49 °C.
On the same counts, the results for GATCAAGAGTTGATC ((((((...)))))) are -24.8 kcal/mol and 37.8 °C.
Taken in the same sequence, the figures for GATCAAGAGTTTGATC ((((((....)))))) were -29.6 kcal/mol and 41.4 °C.
As to GATCAAGATGTTGATC ((((((....)))))), in data set [1], the folding enthalpy is -28 kcal/mol. Moreover, in data set [2], the Tm came out at 43.5 °C.
On the same counts, the results for GATCAAGCAGTTGATC ((((((....)))))) are -31.8 kcal/mol and 46.6 °C.
Taken in the same sequence, the figures for GATCAAGCGCTTGATC ((((((....)))))) were -51.6 kcal/mol and 55.9 °C.
Taken in the same sequence, the figures for GATCAAGGAAACTTGACC (.(((((....))))).) were -18.7 kcal/mol and 29.8 °C.
As to GATCAAGGAAACTTGGTC ((.((((....)))).)), the folding enthalpy in data set [1] was -30.5 kcal/mol. In addition, in data set [2], the Tm was 41.5 °C.
Consider GATCAAGGCGTTGATC ((((((....)))))), for which the folding enthalpy in data set [1] was -35.8 kcal/mol. Moreover, in data set [2], the Tm came out at 48.5 °C.
Taken in the same sequence, the figures for GATCAAGGGATTGATC ((((((....)))))) were -26.9 kcal/mol and 44.8 °C.
For the sequence GATCAAGGTATTGATC ((((((....)))))), in data set [1], the folding enthalpy is -35.2 kcal/mol. Moreover, in data set [2], the Tm worked out at 48.7 °C.

The record behind these values is the array DNA melting data of Ke et al. (doi:10.1101/2024.01.08.574731).
